Measured values as given in paper PMC4964276 (The Biochemical journal, 2016).

Columns and labels:
[1] = tested on: D/D domain of RIIα (RIIα-D/D(1–44)); assay: Isothermal titration calorimetry; type: binding, human; conditions: ITC, one-site model, 25 °C, pH 7.5; three independent measurements
Procedure, shortened: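 Run in 20 mM Hepes, pH 7.5, 150 mM NaCl at 25 °C. Cell held RIIα D/D domain at 20 μM, and the syringe held the test AKAP18β(43–83) peptide at 100 μM. There were 25–30 injections of 10–12 μl at 5–20 min intervals. Incremental heat per mole was fitted by non-linear least squares to a one-site model, and protein concentration was adjusted by the fit.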

[2] = tested on: RI subunits of PKA; conditions: cited from earlier work

NGGEPDDAELVRLSKRLVENAVLKAVQQY LEETQ NKNKP GE [AKAP18β(43–83)]
n (sites) [1]: 0.98 sites

SKIP: AKAP that preferentially or specifically binds RI
Binding preference for RI, SKIP ([2]; ref [12],[13]): preferentially or specifically bind RI

smAKAP: RI-specific AKAP, full-length [reference compound]
Binding preference for RI, smAKAP ([2]; ref [14]): preferentially or specifically bind RI
